Compound activity deposited in PubChem BioAssay by Sanford-Burnham Center for Chemical Genomics.
UPR CHOP act – activators of apoptotic arm of unfolded protein response (CHOP). CHO-CHOP luciferase reporter, UPR activation, luminescence; percent of tunicamycin response over DMSO baseline. activation, % at 10 µM. 0.34% of 330,000 active. AID 449763;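 active = at 10 µM dose, activation of 40% or more, normalized to positive control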;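 note: 100% = tunicamycin at 10 µg/mL and 0% = DMSO alone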
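Assay system: CHO-CHOP cells, stable luciferase reporter of PERK-eIF2a-CHOP signalling / Buffer or medium: F12 plus 10% serum / Compound dosing: one dose, 10 µM in 0.5% DMSO / Times: 6 h compound treatment, 37 °C / Technique: luciferase luminescence / Read-out: % reporter activation, DMSO baseline versus tunicamycin full activation / Benchmarks: tunicamycin and DMSO controls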
XBP1 UPR activ – activators of adaptive arm of unfolded protein response (XBP1) | CHO-XBP1 luciferase reporter, IRE1-XBP1 UPR activation, luminescence; percent of tunicamycin response, DMSO as zero | activation, % at 20 µM | 0.33% of 330,000 active | AID 463104;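 active = versus positive control, 20 µM dose yields 30% or more activation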;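 note: 100% = tunicamycin at 10 µg/mL and 0% = DMSO only wells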
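Test system: CHO-XBP1 luciferase reporter cells | Buffer or medium: Serum-containing F12 medium, 10% FBS | Schedule: 6 h compound exposure at 37 °C, 5% CO2 | Detection: Steady-Glo luciferase glow luminescence, 10 min after reagent addition | Read-out basis: Activation, % of tunicamycin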
tim10-1 inh – growth inhibitors of tim10-1 mutant yeast. 2.2% of 330,000 active. inhibition, % at 20 µM. S. cerevisiae tim10-1 ts strain growth, BacTiter-Glo, 24 h. AID 463190;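 active = inhibition of at least 40%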;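 note: mutant grown at 25 °C; 0% = DMSO wells with yeast and 100% = wells holding no yeast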
TIM10 inh – growth inhibitors of TIM10 yeast strain. S. cerevisiae TIM10 strain growth, BacTiter-Glo luminescence, 24 h. AID 463195. inhibition, % at 10 µM. 1.4% of 330,000 active;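 active = inhibition of 40% or more at the single tested concentration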;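 note: wild-type TIM10 isogenic control strain grown at permissive 25 °C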
tim23-1 inh – tim23-1 yeast growth inhibition; S. cerevisiae tim23-1 growth, BacTiter-Glo luminescence, 24 h; inhibition, % at 20 µM; 1.3% of 330,000 active; AID 463212;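 active = growth inhibition of the mutant yeast at or above 50%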;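 note: temperature-sensitive mutant grown at 25 °C; plate controls were DMSO-treated mutant yeast for no effect and medium wells lacking yeast for full effect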
tim23-1 conf – tim23-1 yeast growth inhibition, confirmed; shares compounds with tim23-1 inh; S. cerevisiae tim23-1 growth, BacTiter-Glo luminescence, 24 h; inhibition, % at 20 µM; 83% of 4,400 active; AID 463218;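 active = inhibition above about 39% in either of two replicate wells at 20 µM, limit read from the data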;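 note: temperature-sensitive tim23-1 mutant grown at 25 °C; 0% = DMSO wells with yeast and 100% = medium wells without yeast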
* hit, by the source's call. A selection: hits, their analogues and other compounds. The true share with any hit is near 3.9%.

What do the screens show for `CC(C)(C)c1ccc(OCC(=O)NCc2ccco2)c(Br)c1`?
UPR CHOP act: 2; XBP1 UPR activ: 5; tim10-1 inh: 34; TIM10 inh: 34; tim23-1 inh: 56*; tim23-1 conf: 62*

Results for O=C(NCc1ccc(OC(F)(F)F)cc1)C1CCC(=O)N(C2CC2)C1 (centres undefined) ?
UPR CHOP act: -2; XBP1 UPR activ: -5; tim10-1 inh: 4; TIM10 inh: 0; tim23-1 inh: -5

Results for Cc1ccc(S(=O)(=O)CCC(=O)OCC(=O)c2cc(C)n(C)c2C)cc1 ?
UPR CHOP act: 2; XBP1 UPR activ: 0; tim10-1 inh: 13; TIM10 inh: 10; tim23-1 inh: 16

What do the screens show for `COc1ccc(N2CCC(CNC(=S)Nc3cccc(OC)c3)C2)cc1` (centres undefined)?
UPR CHOP act: 0; XBP1 UPR activ: -2; tim10-1 inh: -17; TIM10 inh: 18; tim23-1 inh: 39

How did Cc1ccc(-n2c(O)c(C=Nc3ccc4c(c3)OCO4)c3ccccc3c2=O)cc1C do in these assays?
UPR CHOP act: 0; XBP1 UPR activ: 1; tim10-1 inh: 6; TIM10 inh: -6; tim23-1 inh: -40

What do the screens show for `O=C1Nc2ccccc2/C1=N/N=C/c1cccc(O)c1`?
UPR CHOP act: 3; XBP1 UPR activ: 0; tim10-1 inh: 17; TIM10 inh: 16; tim23-1 inh: 5

Results for N#C/C(=C\c1cccc([N+](=O)[O-])c1)C(=O)Nc1cccnc1 ?
UPR CHOP act: 2; XBP1 UPR activ: 1; tim10-1 inh: 26; TIM10 inh: 1; tim23-1 inh: 28

What do the screens show for `CCCNC(=O)Nc1nc2ccccc2s1`?
UPR CHOP act: 1; XBP1 UPR activ: -1; tim10-1 inh: 2; TIM10 inh: -5; tim23-1 inh: 21

How did Nc1c(C(=O)Nc2ccccc2F)sc2nc(-c3cccnc3)ccc12 do in these assays?
UPR CHOP act: 4; XBP1 UPR activ: 4; tim10-1 inh: -1; TIM10 inh: -1; tim23-1 inh: 3

How did Cc1cccc(/C=c2\s/c(=C\C(=O)C(C)(C)C)[nH]c2=O)c1 do in these assays?
UPR CHOP act: 3; XBP1 UPR activ: 5; tim10-1 inh: 25; TIM10 inh: 10; tim23-1 inh: 50*; tim23-1 conf: 54*

What do the screens show for `Cc1nc2ccc(C(C(F)(F)F)(C(F)(F)F)C(F)(F)F)cc2[nH]1`?
UPR CHOP act: 1; XBP1 UPR activ: -2; tim10-1 inh: 30; TIM10 inh: 35; tim23-1 inh: 59*; tim23-1 conf: 66*

Results for O=C(N/N=C/c1coc2ccc(Cl)cc2c1=O)c1ccncc1 ?
UPR CHOP act: 4; XBP1 UPR activ: -2; tim10-1 inh: 8; TIM10 inh: -12; tim23-1 inh: 66*; tim23-1 conf: 56*

What do the screens show for `Nc1n[nH]c(C2CC2)c1N=Nc1ccc(Cl)cc1`?
UPR CHOP act: 2; XBP1 UPR activ: 4; tim10-1 inh: 8; TIM10 inh: 25; tim23-1 inh: 69*; tim23-1 conf: 24

What do the screens show for `Nc1ccc(N=Nc2ccccc2O)c(N)c1`?
UPR CHOP act: 6; XBP1 UPR activ: 4; tim10-1 inh: 25; TIM10 inh: 22; tim23-1 inh: 55*; tim23-1 conf: 46*

What do the screens show for `COc1ccc(S(=O)(=O)N(C)C[C@H]2Oc3ccc(NC(=O)Nc4ccc5c(c4)OCO5)cc3C(=O)N([C@H](C)CO)C[C@@H]2C)cc1`?
UPR CHOP act: -1; XBP1 UPR activ: -3; tim10-1 inh: 2; TIM10 inh: -1; tim23-1 inh: 9

How did CCCCC1NC(=S)N(C2CCCCC2)C1=O (centres undefined) do in these assays?
UPR CHOP act: 0; XBP1 UPR activ: 0; tim10-1 inh: 8; TIM10 inh: 33; tim23-1 inh: 58*; tim23-1 conf: 22

Results for COc1ccc(S(=O)(=O)N2CCOCC2)cc1C(=O)N1CCCC1 ?
UPR CHOP act: -1; XBP1 UPR activ: -5; tim10-1 inh: -26; TIM10 inh: 5; tim23-1 inh: -13

How did O=S(=O)(CCN1CCN(c2ccccc2O)CC1)c1cc(Cl)ccc1Cl do in these assays?
UPR CHOP act: 3; XBP1 UPR activ: 0; tim10-1 inh: 39; TIM10 inh: 26; tim23-1 inh: 50*; tim23-1 conf: 23

How did CCOC(=O)Cn1c2ccc(OC)cc2c2nc3ccccc3nc21 do in these assays?
UPR CHOP act: -1; XBP1 UPR activ: 1; tim10-1 inh: 8; TIM10 inh: -11; tim23-1 inh: -11

What do the screens show for `Cc1cc(C(=O)NNS(=O)(=O)c2cc(C(=O)O)ccc2Cl)c(C)n1-c1ccccc1`?
UPR CHOP act: -5; XBP1 UPR activ: -6; tim10-1 inh: 11; TIM10 inh: 6; tim23-1 inh: 13

How did FC(F)(F)c1cccc(Sc2cc(C(F)(F)F)nc(-c3ccccn3)n2)c1 do in these assays?
UPR CHOP act: 9; XBP1 UPR activ: 10; tim10-1 inh: 28; TIM10 inh: 25; tim23-1 inh: 51*; tim23-1 conf: 43*

Results for CCOC(=O)C1(CCCc2ccccc2)CCN(Cc2cnn(C)c2)CC1 ?
UPR CHOP act: 1; XBP1 UPR activ: 0; tim10-1 inh: -12; TIM10 inh: -11; tim23-1 inh: -3

What do the screens show for `CCN(CC)CCCNC(=O)C1CCC(CNS(=O)(=O)c2ccc(Cl)cc2)CC1` (centres undefined)?
UPR CHOP act: 3; XBP1 UPR activ: -3; tim10-1 inh: -12; TIM10 inh: 8; tim23-1 inh: 11

How did O=C(Cc1ccc(Cl)cc1)N/N=C/c1cccc(O)c1 do in these assays?
UPR CHOP act: -2; XBP1 UPR activ: 3; tim10-1 inh: 7; TIM10 inh: -3; tim23-1 inh: 0

How did CC(=O)Nc1ccccc1C do in these assays?
UPR CHOP act: 1; XBP1 UPR activ: -3; tim10-1 inh: -19; TIM10 inh: 10; tim23-1 inh: -10

How did O=C(CSc1cccc[n+]1[O-])Nc1ccccc1Oc1ccccc1 do in these assays?
UPR CHOP act: 108*; XBP1 UPR activ: 15; tim10-1 inh: 37; TIM10 inh: 32; tim23-1 inh: 69*; tim23-1 conf: 76*

Results for COc1cc(C(=O)NCCC(=O)NC2CCCCCCC2)cc(OC)c1OC ?
UPR CHOP act: -2; XBP1 UPR activ: 1; tim10-1 inh: 10; TIM10 inh: 7; tim23-1 inh: 56*; tim23-1 conf: 14

Results for Cc1ccc(NC(=O)c2ccc(Cl)c(NC(=O)c3cccs3)c2)cc1 ?
UPR CHOP act: 6; XBP1 UPR activ: 0; tim10-1 inh: 18; TIM10 inh: 26; tim23-1 inh: 66*; tim23-1 conf: 66*
